Key:
[1] = system: Calu-1; test: Growth inhibition of human Calu1 cells at 10 uM after 48 hrs by WST-8 assay; format: functional; conditions: Calu-1, 48 h, read-out: GI
Summary of the method: (§1)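 ATCC cells kept in DMEM with 10% FBS and antibiotics at 37 °C, 5% CO2. Seeded 5×10^3/well, incubated overnight, then treated with compound for 48 h against a DMSO vehicle control (≤0.1%). CCK-8 (WST-8) reduction by live-cell dehydrogenases read at 450 nm (corrected 650 nm) after 4 h at 37 °C. Viable cells expressed as % of the DMSO control.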

[2] = system: PANC-1; test: Growth inhibition of human PANC1 cells at 10 uM after 48 hrs by WST-8 assay; format: functional; conditions: PANC-1, 48 h, read-out: GI; summary of the method: as §1
[3] = system: Calu-1; test: Cytotoxicity against human Calu1 cells after 48 hrs by WST-8 assay; format: functional, cell-based; conditions: Calu-1, 48 h
Summary of the method: (§2)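 ATCC cells kept in DMEM with 10% FBS, penicillin/streptomycin at 37 °C, 5% CO2. Seeded 5×10^3/well and left overnight, then exposed to a range of concentrations with DMSO vehicle (≤0.1%) as control. After 48 h, CCK-8 (WST-8) was added for 4 h at 37 °C and A450 read, corrected to 650 nm. Viability is % of DMSO control. IC50 was taken from log cytotoxicity curves.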

[4] = system: PANC-1; test: Cytotoxicity against human PANC1 cells after 48 hrs by WST-8 assay; format: functional, cell-based; conditions: PANC-1, 48 h; summary of the method: as §2
[5] = system: ACHN; test: Cytotoxicity against human ACHN cells after 48 hrs by WST-8 assay; format: functional, cell-based; summary of the method: as §2
[6] = system: MCF-10A; test: Cytotoxicity against human MCF10A cells after 48 hrs by WST-8 assay; format: cell-based; summary of the method: as §2
[7] = system: NCI-H460; test: Cytotoxicity against human NCI-H460 cells after 48 hrs by WST-8 assay; format: functional, cell-based; conditions: NCI-H460, 48 h; summary of the method: as §2
[8] = system: HCT-116; test: Cytotoxicity against human HCT116 cells after 48 hrs by WST-8 assay; format: functional, cell-based; conditions: HCT-116, 48 h; summary of the method: as §2
[9] = system: NCI-H460; test: Growth inhibition of human NCI-H460 cells at 10 uM after 48 hrs by WST-8 assay; format: functional; conditions: NCI-H460, 48 h, read-out: GI; summary of the method: as §1
[10] = system: HCT-116; test: Growth inhibition of human HCT116 cells at 10 uM after 48 hrs by WST-8 assay; format: functional; conditions: HCT-116, 48 h, read-out: GI; summary of the method: as §1
[11] = system: ACHN; test: Growth inhibition of human ACHN cells at 10 uM after 48 hrs by WST-8 assay; format: functional; conditions: read-out: GI; summary of the method: as §1
[12] = system: HCT-116; test: Growth inhibition of human HCT116 cells at 500 nM after 48 hrs by WST-8 assay; format: functional; conditions: HCT-116, 48 h, read-out: GI; summary of the method: as §1
[13] = system: PANC-1; test: Growth inhibition of human PANC1 cells at 500 nM after 48 hrs by WST-8 assay; format: functional; conditions: PANC-1, 48 h, read-out: GI; summary of the method: as §1
[14] = system: Calu-1; test: Growth inhibition of human Calu1 cells at 500 nM after 48 hrs by WST-8 assay; format: functional; conditions: Calu-1, 48 h, read-out: GI; summary of the method: as §1
[15] = system: NCI-H460; test: Growth inhibition of human NCI-H460 cells at 500 nM after 48 hrs by WST-8 assay; format: functional; conditions: NCI-H460, 48 h, read-out: GI; summary of the method: as §1
[16] = system: ACHN; test: Growth inhibition of human ACHN cells at 500 nM after 48 hrs by WST-8 assay; format: functional; conditions: read-out: GI; summary of the method: as §1

Structure (SMILES) | inhibition of growth at 10 µM [1] [%] | inhibition of growth at 10 µM [2] [%] | IC50 [3] [µM] | IC50 [4] [µM] | IC50 [5] [µM] | IC50 [6] [µM] | IC50 [7] [µM] | IC50 [8] [µM] | inhibition of growth at 10 µM [9] [%] | inhibition of growth at 10 µM [10] [%] | inhibition of growth at 10 µM [11] [%] | inhibition of growth at 0.5 µM [12] [%] | inhibition of growth at 0.5 µM [13] [%] | inhibition of growth at 0.5 µM [14] [%] | inhibition of growth at 0.5 µM [15] [%] | inhibition of growth at 0.5 µM [16] [%]
CC(C)CC(=O)c1c(O)c(C(=O)CC(C)C)c(O)c(C(c2cc3ccccc3s2)c2c(O)c(C(=O)CC(C)C)c(O)c(C(=O)CC(C)C)c2O)c1O | 54 | 59 | 9.5 | 9.8 | 9.9 | > 30 | 9.7 | 9.8 | 54 | 65 | 54 |  |  |  |  | 
CC(C)CC(=O)c1c(O)c(C=O)c(O)c(C(c2cccnc2)c2c(O)c(C=O)c(O)c(C(=O)CC(C)C)c2O)c1O | 66 | 67 | 6.3 | 6.1 | 5.7 | > 30 | 5.8 | 5.5 | 68 | 69 | 71 |  |  |  |  | 
CC(C)CC(=O)c1c(O)c(C=O)c(O)c(C(c2ccc3c(c2)Cc2ccccc2-3)c2c(O)c(C=O)c(O)c(C(=O)CC(C)C)c2O)c1O | 58 | 57 | 8.8 | 9.6 | 9.9 | 26.2 | 9.2 | 9.4 | 54 | 52 | 50 |  |  |  |  | 
CC(C)CC(=O)c1c(O)c(C=O)c(O)c(C(c2ccc3c(c2)OCO3)c2c(O)c(C=O)c(O)c(C(=O)CC(C)C)c2O)c1O | 54 | 55 | 9.2 | 8.8 | 8.9 | 25.9 | 8.6 | 9.5 | 51 | 50 | 53 |  |  |  |  | 
CC(C)CC(=O)c1c(O)c(C(=O)CC(C)C)c(O)c(C(c2ccc3c(c2)OCO3)c2c(O)c(C(=O)CC(C)C)c(O)c(C(=O)CC(C)C)c2O)c1O | 62 | 69 | 6.5 | 7.2 | 6.7 | > 30 | 6.6 | 7.1 | 63 | 60 | 67 |  |  |  |  | 
Nc1ccn([C@@H]2O[C@H](CO)[C@@H](O)C2(F)F)c(=O)n1 [GEMCITABINE] |  |  | 0.52 | 0.11 | 0.48 | > 10 | 0.23 | 0.32 |  |  |  | 86 | 83 | 74 | 81 | 77

Source: ChEMBL document CHEMBL1955790, “One pot synthesis and anticancer activity of dimeric phloroglucinols” (Bioorg Med Chem Lett, 2012)
